The nature of series [1]: Selectivity index, ratio of IC50 for African green monkey Vero cells to IC50 for Trypanosoma cruzi IRHOD/CO/2008/SN3 DTU 1 amastigotes infected in African green monkey Vero cells. Format: toxicity. As to conditions: read-out: Ratio IC50. A digest of the protocol:
(§1)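 SI is Vero IC50 divided by the IC50 for the stated parasite form. For Vero cytotoxicity, cells were seeded at 1.25×10^4 mL^-1 with compounds at 1000–1 µM, incubated 48 h, then given resazurin for a further 24 h (72 h total), with absorbance read at 570/600 nm. Triplicate, four determinations.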

Series [2] is described as follows: Selectivity index, ratio of IC50 for African green monkey Vero cells to IC50 for Trypanosoma cruzi MHOM/Pe/2011/Arequipa DTU 5 epimastigotes. It is filed as toxicity. As to conditions: read-out: Ratio IC50. A digest of the protocol:
as §1

The test system of series [3] is Trypanosoma cruzi. Description: Trypanocidal activity against Trypanosoma cruzi IRHOD/CO/2008/SN3 DTU 1 epimastigotes after 48 hrs by resazurin dye based assay. Format: functional, organism-based. Particulars: IRHOD/CO/2008/SN3 DTU 1, 48 h. A digest of the protocol:
(§2)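 Exponential-phase epimastigotes were seeded at 5×10^5 mL^-1 with compounds at 100–0.2 µM (DMSO 0.01% v/v) at 28 °C. After 48 h, resazurin was added for another 24 h. SDS was then added and absorbance read at 570 and 600 nm.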

Series [4] deals with Trypanosoma cruzi. Description: Trypanocidal activity against Trypanosoma cruzi TINF/CH/1956/Tulahuen DTU 6 epimastigotes after 48 hrs by resazurin dye based assay. Format: functional, organism-based. Particulars: TINF/CH/1956/Tulahuen DTU 6, 48 h. A digest of the protocol:
as §2

The nature of series [5]: Selectivity index, ratio of IC50 for African green monkey Vero cells to IC50 for Trypanosoma cruzi IRHOD/CO/2008/SN3 DTU 1 epimastigotes. Format: toxicity. As to conditions: read-out: Ratio IC50. The method in brief: as §1
The nature of series [6]: Selectivity index, ratio of IC50 for African green monkey Vero cells to IC50 for Trypanosoma cruzi IRHOD/CO/2008/SN3 DTU 1 trypamastigotes derived from infected Balb/c albino mouse. It is filed as toxicity. Particulars: read-out: Ratio IC50. A digest of the protocol:
as §1

Another series relates to Vero. Description: Cytotoxicity against African green monkey Vero cells assessed as reduction in cell viability after 72 hrs by resazurin dye based assay. Particulars: Chlorocebus sabaeus. A digest of the protocol:
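Vero monkey kidney cells grown at 37 °C, 5 % CO2, in RPMI with 10 % heat-inactivated FBS. Seeded at 1.25 × 10^4 mL-1 with compound at 1000 to 1 µM (DMSO 0.01 % v/v). After 48 h, resazurin added for a further 24 h, then SDS. Absorbance read at 570/600 nm. IC50 from triplicates in four separate determinations.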

Series [7] relates to Trypanosoma cruzi. Description: Trypanocidal activity against Trypanosoma cruzi IRHOD/CO/2008/SN3 DTU 1 amastigotes infected in African green monkey Vero cells after 72 hrs by Giemsa-staining based microscopic assay. It is filed as functional, organism-based. Particulars: IRHOD/CO/2008/SN3 DTU 1, Vero. The method in brief:
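Vero cells were seeded at 1×10^4/well on coverslips. After 24 h they were infected with culture-derived trypomastigotes (MOI 1:10, 24 h), then washed. Compounds were added at 100–0.2 µM (DMSO 0.01% v/v) for 72 h at 37 °C, 5% CO2. Slides were methanol-fixed and Giemsa-stained; amastigotes and infected cells were counted over 500 host cells. IC50 was derived by curve fitting; triplicate wells, four separate determinations.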

The test system of series [8] is Trypanosoma cruzi. Description: Trypanocidal activity against Trypanosoma cruzi IRHOD/CO/2008/SN3 DTU 1 trypamastigotes derived from infected Balb/c albino mouse after 24 hrs by resazurin dye based assay. It is filed as functional, organism-based. As to conditions: IRHOD/CO/2008/SN3 DTU 1, 24 h. A digest of the protocol:
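Bloodstream trypomastigotes taken from mice at peak parasitaemia were seeded at 2×10^6 mL^-1 in RPMI with 10% FBS. Compounds were added at 50–0.2 µM and incubated 24 h at 37 °C, 5% CO2, then with resazurin for 4 h. SDS was added and absorbance read at 570/600 nm. IC50 was fitted; triplicate, four separate determinations.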

A short description of series [9]: Selectivity index, ratio of IC50 for African green monkey Vero cells to IC50 for Trypanosoma cruzi TINF/CH/1956/Tulahuen DTU 6 epimastigotes. It is filed as toxicity. Particulars: read-out: Ratio IC50. The method in brief: as §1
The subject of series [10] is Trypanosoma cruzi. Nature of the series: Trypanocidal activity against Trypanosoma cruzi MHOM/Pe/2011/Arequipa DTU 5 epimastigotes after 48 hrs by resazurin dye based assay. Format: functional, organism-based. Particulars: MHOM/Pe/2011/Arequipa DTU 5, 48 h. A digest of the protocol:
as §2

Turning to `Cc1ccc(C(=O)CCN2CCN(c3ccc([N+](=O)[O-])cc3)CC2)cc1`, the selectivity ratio in series [1] was 9.8; in series [2] it was 8.3; in series [5], 12.9; in [6] it was 9.3; in series [9], 5.1. Also, the concentration for half-maximal inhibition (IC50) came to 18.2 µM in the series on Trypanosoma cruzi [3]; 46.2 µM in the series on Trypanosoma cruzi [4]; 235 µM in the series on Vero; 24 µM with Trypanosoma cruzi [7]; 25.3 µM with Trypanosoma cruzi [8]; 28.4 µM with Trypanosoma cruzi [10].
In the case of `O=C(CCN1CCN(c2ccccc2F)CC1)c1ccc(F)cc1`, the selectivity ratio in [2] was 1.3; in [5], 0.9; in series [9], 0.9. The IC50 in the series with Trypanosoma cruzi [3] worked out at 52.6 µM; in the series on Trypanosoma cruzi [4], 53.5 µM; in the series with Vero it was 49.5 µM; in the series on Trypanosoma cruzi [10], 37.9 µM.
Consider `O=C(CCN1CCN(c2ccc(Cl)cc2)CC1)c1ccc(C(F)(F)F)cc1`, for which the selectivity ratio in [2] was 1; in series [5], 1.4; in [9] it was 1.4. In addition, the 50% inhibitory concentration (IC50) in the series with Trypanosoma cruzi [3] amounted to 38.2 µM; with Trypanosoma cruzi [4], 39.1 µM; with Vero, 54.2 µM; in the series with Trypanosoma cruzi [10] it was 52.7 µM.
As to `O=C(CCN1CCN(c2ccc(Cl)cc2)CC1)c1ccc(F)c(F)c1`, the selectivity ratio in series [2] came to 5.6; in series [5], 6.3; in [9], 1.9. Besides, the IC50 in the series on Trypanosoma cruzi [3] stood at 13.7 µM; with Trypanosoma cruzi [4], 46.2 µM; in the series on Vero it was 86.2 µM; with Trypanosoma cruzi [10], 15.4 µM.
Take `O=C(CCN1CCN(c2ccc(C(F)(F)F)cc2)CC1)c1ccc(C(F)(F)F)cc1`: the selectivity ratio in series [2] was 2; in series [5], 1.4; in series [9] it was 1.1. In addition, the IC50 with Trypanosoma cruzi [3] came to 34.7 µM; in the series on Trypanosoma cruzi [4], 43 µM; in the series with Vero it was 49.2 µM; with Trypanosoma cruzi [10] it was 24.3 µM.
`COc1ccc(C(=O)CCN2CCN(c3ccc(C(F)(F)F)cc3)CC2)cc1`: the results for the selectivity ratio in [2], in [5] and in series [9] were 1.9, 4.2 and 3.1, respectively. For the same compound, the IC50 was found to be 32.3 µM with Trypanosoma cruzi [3], 44 µM in the series with Trypanosoma cruzi [4], 135 µM in the series with Vero and 72.9 µM in the series on Trypanosoma cruzi [10].
For `O=C(CCN1CCN(c2ccc(F)cc2)CC1)c1ccc(C(F)(F)F)cc1`, the values for the selectivity ratio in [2], in [5] and in [9] were 0.8, 0.4 and 0.5, respectively. The concentration for half-maximal inhibition (IC50) with Trypanosoma cruzi [3] came to 66.4 µM; with Trypanosoma cruzi [4], 60.3 µM; with Vero, 28.5 µM; in the series on Trypanosoma cruzi [10] it was 36.9 µM.
With `O=C(CCN1CCN(c2ccc([N+](=O)[O-])cc2)CC1)c1ccc(F)c(Cl)c1`, the results for the selectivity ratio in series [2], in series [5] and in series [9] were 3.4, 2.3 and 2.8, respectively. Moreover, the IC50 came out at 51 µM in the series on Trypanosoma cruzi [3], 41.5 µM in the series on Trypanosoma cruzi [4], 116 µM with Vero and 34.2 µM in the series on Trypanosoma cruzi [10].
As to `O=C(CCN1CCN(c2ccc([N+](=O)[O-])cc2)CC1)c1ccc(F)cc1`, the values for the selectivity ratio in series [2], in [5] and in series [9] were 1.7, 2 and 1.4, respectively. The IC50 in the series with Trypanosoma cruzi [3] was determined as 54.5 µM; in the series with Trypanosoma cruzi [4] it was 78.1 µM; in the series with Vero, 110 µM; in the series with Trypanosoma cruzi [10], 65.8 µM.
`O=C(CCN1CCN(c2ccc(Cl)cc2)CC1)c1ccc(F)c(Br)c1`: the selectivity ratio came to 7.7 in series [2], 5.9 in series [5] and 6.7 in [9]. Moreover, the IC50 in the series on Trypanosoma cruzi [3] was 35.1 µM; with Trypanosoma cruzi [4], 30.6 µM; in the series with Vero it was 206 µM; in the series on Trypanosoma cruzi [10], 26.6 µM.
As for `O=C(CCN1CCN(c2ccc(Cl)cc2)CC1)c1ccc(OC(F)(F)F)cc1`, the selectivity ratio in series [2] came to 2.3; in [5], 2.8; in [9], 1.5. The IC50 in the series with Trypanosoma cruzi [3] was determined as 34.1 µM; in the series on Trypanosoma cruzi [4], 61.8 µM; with Vero, 95.6 µM; in the series on Trypanosoma cruzi [10], 42.2 µM.
As for `O=C(CCN1CCN(c2ccc(F)cc2)CC1)c1ccc(OC(F)(F)F)cc1`, the selectivity ratio in [2] was 0.8; in [5], 2.5; in series [9], 1.3. The IC50 in the series on Trypanosoma cruzi [3] was 27.6 µM; with Trypanosoma cruzi [4] it was 52.6 µM; in the series on Vero, 70.3 µM; in the series on Trypanosoma cruzi [10], 85.4 µM.
With `COc1ccc(N2CCN(CCC(=O)c3ccc(F)cc3)CC2)cc1`, the selectivity ratio in [2] amounted to 1.3; in series [5] it was 1.4; in series [9], 0.8. Also, the concentration for half-maximal inhibition (IC50) in the series with Trypanosoma cruzi [3] was 22.2 µM; in the series with Trypanosoma cruzi [4] it was 38.9 µM; in the series with Vero it was 31.9 µM; with Trypanosoma cruzi [10], 24.5 µM.
Regarding `COc1ccccc1N1CCN(CCC(=O)c2ccc(F)cc2)CC1`, the results for the selectivity ratio in series [2], in [5] and in [9] were 0.4, 0.6 and 0.5, respectively. Besides, the IC50 in the series with Trypanosoma cruzi [3] is 40.5 µM; in the series on Trypanosoma cruzi [4], 45.6 µM; with Vero, 24 µM; with Trypanosoma cruzi [10], 58.3 µM.
In the case of `Cc1ccc(C(=O)CCN2CCN(c3ccc(Cl)cc3)CC2)cc1`, the selectivity ratio is 5.8 in series [2], 7.1 in series [5] and 6.2 in series [9]. Besides, the 50% inhibitory concentration (IC50) was found to be 26 µM with Trypanosoma cruzi [3], 29.5 µM in the series on Trypanosoma cruzi [4], 184 µM in the series on Vero and 31.7 µM in the series on Trypanosoma cruzi [10].
For the compound `O=C(CCN1CCN(c2ccc(Cl)cc2)CC1)c1ccc(F)c(Cl)c1`, the selectivity ratio in [2] came out at 2.5; in series [5], 3.9; in [9], 3.9. Moreover, the half-inhibitory concentration (IC50) in the series with Trypanosoma cruzi [3] stood at 29.5 µM; in the series on Trypanosoma cruzi [4], 29.1 µM; in the series on Vero it was 114 µM; in the series on Trypanosoma cruzi [10] it was 45.5 µM.
Regarding `O=C(CCN1CCN(c2ccc(C(F)(F)F)cc2)CC1)c1ccc(Cl)c(F)c1`, the figures for the selectivity ratio in series [2], in series [5] and in series [9] were 2.7, 1.5 and 1.1, respectively. Also, the 50% inhibitory concentration (IC50) in the series with Trypanosoma cruzi [3] worked out at 49.1 µM; in the series on Trypanosoma cruzi [4], 66.7 µM; with Vero it was 74.3 µM; in the series with Trypanosoma cruzi [10], 27.6 µM.
With `O=C(CCN1CCN(c2ccc(C(F)(F)F)cc2)CC1)c1ccccc1`, the figures for the selectivity ratio in [2], in series [5] and in series [9] were 1.2, 1 and 0.6, respectively. Also, the IC50 was found to be 16.2 µM in the series with Trypanosoma cruzi [3], 24.9 µM in the series on Trypanosoma cruzi [4], 15.7 µM in the series with Vero and 12.8 µM with Trypanosoma cruzi [10].
As for `O=C(CCN1CCN(c2ccc([N+](=O)[O-])cc2)CC1)c1ccc(OC(F)(F)F)cc1`, the selectivity ratio in [2] is 2.3; in series [5], 1; in [9], 1.8. For the same compound, the IC50 with Trypanosoma cruzi [3] worked out at 95 µM; with Trypanosoma cruzi [4], 52.1 µM; with Vero, 93.2 µM; in the series on Trypanosoma cruzi [10], 41.1 µM.

The values are drawn from ChEMBL document CHEMBL4118256, “Second Generation of Mannich Base-Type Derivatives with in Vivo Activity against Trypanosoma cruzi” (J Med Chem, 2018).
